Compound activity deposited in PubChem by several laboratories.
MC4R barr agon: human MC4R agonism via beta-arrestin. P32245. U2OS MC4R beta-arrestin complementation, luminescence; percent of melanotan II response, DMSO zero. activation, % at 8.9 µM. actives 0.98% (n = 360,000);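 active = activation above a per-plate cutoff, the mean activation of sample wells on that plate plus 3 SD, cut at about 8% in these data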
Target sequence (P32245 whole entry, looked up): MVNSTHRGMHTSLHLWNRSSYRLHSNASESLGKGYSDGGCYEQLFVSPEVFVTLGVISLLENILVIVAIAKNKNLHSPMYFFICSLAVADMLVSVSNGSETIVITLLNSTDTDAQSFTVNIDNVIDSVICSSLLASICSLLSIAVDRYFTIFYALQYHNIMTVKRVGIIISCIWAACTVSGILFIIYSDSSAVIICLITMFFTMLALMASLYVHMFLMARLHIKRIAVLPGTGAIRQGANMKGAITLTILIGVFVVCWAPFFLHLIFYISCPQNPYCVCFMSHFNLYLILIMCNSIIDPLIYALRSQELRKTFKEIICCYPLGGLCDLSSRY
F508del corr: CFTR F508del correction in bronchial cells. actives 0.36% (n = 350,000). CFBE cells, YFP halide quenching; stimulated with forskolin plus potentiator P3; % fluorescence drop versus neutral controls. activity (quench increase), % at 7.58 µM;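 active = mean added fluorescence quench of at least 8% versus neutral control, with both replicates also reaching 8%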;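 also: cells transiently co-express mutant CFTR-F508del with the halide-sensitive YFP; corrector assay measuring rescue of mutant channel to the surface after 24 h compound exposure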
MC4R antag cAMP: human MC4R antagonism in cAMP assay; MC4R-expressing cells, MTII-stimulated cAMP, LANCE TR-FRET; inhibition, % at 6.5 µM; actives 0.48% (n = 360,000); AID 540295; P32245;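 active = inhibition above its plate's cutoff, the mean of tested wells on that plate plus 3 SD, cut at about 29% in these data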;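 also: 0% = Melanotan II alone and 100% = Melanotan II plus saturating MCL0020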
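Material: human MC4R-expressing U2OS cells. Probe or stimulus: Melanotan II challenge. Dosing: 6.5 µM single dose. Times: 30-min compound, 1-h challenge, 1-h detection, room temperature. Technique: TR-FRET with Eu-cAMP and labeled anti-cAMP, 671 nm. Replication: singlicate.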
SMARCA2 activ: increases SMARCA2 function in MMTV reporter cells; MG213 cells, MMTV-luciferase reporter, dexamethasone, overnight; activation, % at 9.1 µM; AID 652017; actives 1% (n = 370,000); in the data active = activation above about 7.8%;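 also: 0% = vehicle wells and 100% = reference activator wells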
SMARCA2 conf: SMARCA2 activation, confirmation screen; shares compounds with SMARCA2 activ; MG213 cells, MMTV-luciferase with dexamethasone, luminescence, overnight; MG213 cells expressing E1A, Rb sequestered; DMSO wells 0%, reference activator 100%; activation, % at 9.1 µM; actives 30% (n = 3,500);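 active = activation above its plate's cutoff, the mean activation of tested wells plus 3 SD, cut at about 7.9% in these data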
VP16 Luc act: counter-screen for SMARCA2 activators: GAL4-VP16 luciferase reporter activation; shares compounds with SMARCA2 activ; HEK293 GAL4-VP16 pG5luc reporter, luciferase luminescence; scaled: DMSO wells 0%, SAHA wells 100%; activation, % at 9.1 µM; actives 41% (n = 3,500);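 active = activation above the solvent-only control well mean plus 3 SD, averaged across control plates, cut at about 5.2% in these data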
* hit, by the source's call; / = no result given. The list is not random: actives were taken first. Their share in the collection is about 2.1%.

SMILES | MC4R barr agon | F508del corr | MC4R antag cAMP | SMARCA2 activ | SMARCA2 conf | VP16 Luc act
O=C(c1ccc(Cl)c([N+](=O)[O-])c1)N(Cc1ccccc1)C1CCS(=O)(=O)C1 (configuration not stated) | 1 | / | 17 | 3 | / | /
O=C(/C=C/c1ccc(O)cc1)c1ccc(O)cc1O | -2 | 0 | -16 | 8.1* | 11* | 1
CO[C@H](CN(C)C(=O)C1CCOCC1)[C@@H](C)CN(C(=O)Nc1ccc(C(F)(F)F)cc1)[C@@H](C)CO | / | 0 | / | / | / | /
CCCCCn1nnnc1C1c2ccccc2OCC(=O)N1Cc1ccco1 (configuration not stated) | / | / | / | 10* | 0 | 0
Cc1ccc(/C=N\NC(=O)CN2CCN(S(=O)(=O)c3ccc(Br)cc3)CC2)s1 | / | / | / | 0 | / | /
Nc1nc(Nc2ccccc2F)nc(NCc2ccco2)c1[N+](=O)[O-] | -2 | 3 | -4 | 13* | 7 | 2
CC1CCCCN1C(=O)COC(=O)CNC(=O)c1ccc(Cl)cc1Cl (configuration not stated) | -1 | -2 | 19 | 0 | / | /
COc1ccc(-c2ccc([C@H]3[C@H](CO)N4CCCCN(C(=O)NC(C)C)C[C@@H]34)cc2)cc1 | / | 0 | / | / | / | /
COc1ccc(-c2nc(-c3ccc(O)cc3O)cs2)cc1OC | 3 | 0 | -16 | 8.8* | 18* | 12*
C[C@H]1CCCCO[C@@H](CN(C)C(=O)CCC(F)(F)F)[C@@H](C)CN([C@@H](C)CO)C(=O)c2cc(NS(C)(=O)=O)ccc2O1 | / | -1 | / | / | / | /
COc1cccc(C(=O)Nc2ccc3c(C)cc(=O)oc3c2)c1 | -4 | -5 | -1 | 13* | 11* | 14*
O=C(Nc1ccc(NC(=O)C2CC2)nc1)c1ccccc1F | 1 | 1 | 10 | 8.6* | 8 | 5.3*
S=c1[nH]c(-c2ccccc2)cn1/N=C/c1ccccc1Br | -3 | 0 | 5 | 1 | / | /
COC(=O)Nc1ccc2ncn(C)c(=O)c2c1 | -1 | 2 | 7 | 9.9* | -2 | 0
CC(=O)N1[C@H](C(=O)Nc2ccccc2)[C@@H](CO)[C@@H]2Cn3c(ccc(C4=CCCCC4)c3=O)[C@@H]21 | / | -1 | / | / | / | /
C[C@H](NC(=O)C[C@@H]1C[C@@H]2c3cc(NC(=O)CC4CC4)ccc3O[C@@H]2[C@H](CO)O1)c1ccccc1 | / | -1 | / | / | / | /
C[C@@H]1CCCCO[C@@H](CN(C)C(=O)Nc2ccc(F)cc2)[C@H](C)CN([C@@H](C)CO)C(=O)c2cc(NC(=O)Nc3ccc4c(c3)OCO4)ccc2O1 | / | -5 | / | / | / | /
CNC[C@@H]1Oc2c(NC(=O)c3cc(C)nn3C)cccc2C(=O)N([C@H](C)CO)C[C@H]1C | / | -4 | / | / | / | /
COCCNc1nc2cc(-c3ccc(C)cc3)sc2c(=O)n1C | -1 | 5 | 11 | 9.0* | 8.8* | 14*
Cc1ccc(Cn2c(-c3nonc3N)nc3ccccc32)cc1 | 5 | / | -1 | 1 | / | /
Cn1c(C(=O)c2ccccc2)nc2ccccc21 | 0 | -2 | 8 | 3 | / | /
O=C(Nc1ccccc1Br)C(=O)N1CCCC1 | -1 | / | 10 | -2 | / | /
CCOC(=O)c1c(CN(C)C)n(C)c2c(O)c(N=NC(N)=O)c3ccc(Br)cc3c12 | 1 | -2 | 11 | 9.1* | 3 | 6.3*
O=Cc1ccc(OCc2ccc3ccccc3c2)cc1 | 2 | -2 | 2 | 8.2* | 5 | 6.1*
Cc1cc(NC(=O)CSc2nnnn2-c2cc(Cl)ccc2C)no1 | 0 | -3 | -2 | 8.1* | -3 | 1
SMILES | MC4R barr agon | F508del corr | MC4R antag cAMP | SMARCA2 activ | SMARCA2 conf | VP16 Luc act
COc1cccc(C(=O)Nc2cc(=O)n(C)c(=O)n2C)c1OC | -1 | 3 | 24 | 8.3* | -3 | 3
NS(=O)(=O)c1ccc(N=Nc2c(O)ccc3ccccc23)cc1 | 1 | 5 | 15 | 8.8* | 0 | 3
Cc1cccc(/C=N/Nc2nncc3ccccc23)c1 | 1 | -9 | 1 | 12* | 14* | 8.8*
COc1ccc2c3c(n(C)c2c1)[C@@H](CO)N(Cc1ccccc1F)CC31CN(C(=O)C2CC2)C1 | / | -4 | / | / | / | /
S=c1[nH]nc(COc2ccccc2)n1/N=C/c1ccccc1Cl | 4 | 1 | 26 | 0 | / | /
CCOCCCNC(=O)c1cccc(OC2CCN(S(C)(=O)=O)CC2)c1 | 0 | 0 | -1 | 8.3* | 8 | 10*
c1ccc(-c2cc(N3CCCCC3)ncn2)cc1 | -2 | / | 2 | 8.2* | 8.5* | 8.6*
CCC(=O)Nc1ccc(Cl)c(NC(=S)NC(=O)c2ccco2)c1 | -3 | 2 | -2 | 2 | / | /
N#Cc1cc(C#N)c(N2CCN(c3ccccn3)CC2)nc1N | 0 | / | 11 | 9.1* | 16* | 11*
COCC(=O)N1C[C@@H](C)[C@@H](OC)CN(C)C(=O)c2ccc(NC(=O)Nc3ccccc3)cc2OC[C@@H]1C | / | 2 | / | / | / | /
COC(=O)C(C)N1C(=O)S/C(=C\c2ccc(-c3ccc(C(=O)O)cc3C)o2)C1=O (configuration not stated) | -1 | -3 | 13 | 11* | 9.8* | 10*
COCCNC(=O)C[C@H]1CC[C@@H]2[C@H](COc3ccc(NC(=O)c4cnccn4)cc3C(=O)N2C)O1 | / | -3 | / | / | / | /
O=C(Nc1ccccc1)c1nccn1Cc1ccc(F)cc1 | 4 | 1 | 4 | 9.9* | 3 | 3
COc1ccccc1NC(=O)c1c[nH]c2ccccc12 | -1 | 0 | 1 | 10* | 4 | 4
Cn1sc2ccccc2c1=O | -1 | -5 | -5 | 13* | 16* | 2
O=[N+]([O-])c1ccc2nc(-c3ccc(Cl)cc3)n(OCc3ccccc3)c2c1 | 3 | / | 6 | 11* | 7 | 11*
CCOc1ccc(S(=O)(=O)N2CCc3ccccc3C2)cc1 | -2 | / | 0 | 0 | / | /
Nc1nc(-c2ccccc2)cc(N2CCCCC2)n1 | -3 | / | -23 | 0 | / | /
Cc1ccc(C(=O)NC2=NCCS2)cc1 | / | -2 | / | 8.8* | 7 | 13*
Fc1cccc(-c2cc3nc4c(c(N5CCOCC5)n3n2)CCCC4)c1 | -2 | / | 7 | 9.4* | 5 | 0
O=c1[nH]c(/C=C/c2ccccc2Cl)nc2ccccc12 | 2 | 3 | -7 | 8.6* | 13* | 9.1*
CCC(=O)N1[C@@H]2CN(S(=O)(=O)c3ccccc3C)c3ccccc3[C@@H]2[C@@H]1CO | / | 3 | / | / | / | /
COC(=O)c1sc(-c2ccc(Cl)cc2)cc1NC(=O)COCC(=O)O | 2 | -2 | 12 | 0 | / | /
CCOC(=O)c1c(NC(=O)Nc2ccccc2)sc(C)c1C | 5 | / | 3 | -3 | / | /
C/C(=N\NC(=O)c1ccc(CN(C)S(=O)(=O)c2ccc(C)cc2)cc1)c1ccc(OC(F)F)cc1 | 4 | 3 | 10 | -2 | / | /
